A short description of test [1]: Inhibition of mouse recombinant alexa fluor 488-labeled PrPC expressed in Escherichia coli BL21(DE3) RIL assessed as inhibition of association with PrPSc measured for 10 secs by SIFT-based confocal microscopy. An outline of the steps: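 SIFT assay: Alexa-488-labelled mouse rPrP and Alexa-647-labelled L42 antibody (each about 2–6 nM) were mixed with diluted human PrPSc and compound in 20 mM potassium phosphate pH 6 with 0.1% Nonidet P40. Dilution series 0.1–100 µM. Read by dual-colour confocal FIDA as 2D intensity histograms, with cut-offs set from controls. EC50 is half-maximal inhibition of rPrP binding to PrPSc.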

The test system of test [2] is ScN2a. Nature of the test: Antiprion activity in mouse ScN2a cells assessed as reduction in PrPSc level at 20 uM after 3 days by dot blot assay relative to control. Type of test: cell-based. Further details: scale not given: the % may be the effect or the level left. An outline of the steps: (§1)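 Compound was added at a final 20.0 or 2.0 µM, then incubated 3 days (ScN2a at 37 °C, SMB at 35 °C). Lysates were dot-blotted to PVDF, treated with proteinase K (25 µg/ml, 90 min, 37 °C) and denatured with guanidinium thiocyanate. PrPres was probed with rabbit 1023 antiserum and detected by ECL. Signal is relative to untreated control (100%), from three independent experiments.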

Test [3] relates to ScN2a. The experiment in a line: Antiprion activity in mouse ScN2a cells assessed as reduction in PrPSc level at 2 uM after 3 days by dot blot assay relative to control. Further details: scale not given: the % may be the effect or the level left. Type of test: cell-based. The procedure, abridged: as §1
Test [4] has as its system SMB. The experiment in a line: Antiprion activity in mouse SMB cells assessed as reduction in PrPSc level at 20 uM after 3 days by dot blot assay relative to control. Type of test: cell-based. The arrangement: scale not given: the % may be the effect or the level left. An outline of the steps:
as §1

The subject of test [5] is SMB. The experiment in a line: Antiprion activity in mouse SMB cells assessed as reduction in PrPSc level at 2 uM after 3 days by dot blot assay relative to control. Type of test: cell-based. Further details: scale not given: the % may be the effect or the level left. An outline of the steps:
as §1

Test [6] can be described thus: Antiprion activity in mouse ScN2a cells assessed as reduction in PrPSc level after 3 days by dot blot assay relative to control. Type of test: cell-based. The note with it: 72 h.
Test [7] is described as follows: Antiprion activity in mouse SMB cells assessed as reduction in PrPSc level after 3 days by dot blot assay relative to control. Type of test: cell-based. The note with it: 72 h.

SMILES strings stand for the structures. Bounds are passed on as bounds.

The EC50 is the concentration giving half of the maximal effect. With `CCCCNC(=O)c1cc(NC(=O)CN2CCCCC2)ccc1Oc1ccc(OC)cc1`, the figures for the EC50 in test [1] (read-out: EC50), in test [6] and in test [7] were 150 µM, 3560 nM and more than 1000 µM, respectively. Further, the Activity came to 28% in test [2], 49% in test [3], 82% in test [4] and 83% in test [5].
For the compound `CCCCNC(=O)c1cc(NC(=O)CN2CCCCC2)ccc1Oc1ccccc1C(F)(F)F`, the EC50 in test [1] (read-out: EC50) amounted to 70 µM; in test [6], 2040 nM; in test [7], 30.6 µM. In addition, the Activity worked out at 12% in test [2], 39% in test [3], 55% in test [4] and 75% in test [5].
Take `C#CCOc1ccc(NC(=O)CN2CCCCC2)cc1C(=O)NCCCC`: the values for the EC50 result in test [1], in test [6] and in test [7] were “Not Active”, 9280 nM and 97.2 µM, respectively. Moreover, the Activity in test [2] is 37%; in test [3] it was 76%; in test [4], 66%; in test [5] it was 70%.
As to `CCCCNC(=O)c1cc(NC(=O)CN2CCCC2)ccc1Oc1ccc(C(C)C)cc1`, the figures for the EC50 in test [1] (read-out: EC50), in test [6] and in test [7] were 18 µM, 2080 nM and 16.3 µM, respectively. The Activity in test [2] came out at 20%; in test [3], 32%; in test [4], 48%; in test [5], 73%.
Consider `CCCCNC(=O)c1cc(NC(=O)CN2CCCCC2)ccc1Oc1ccc(C(F)(F)F)cc1`, for which the results for the EC50 in test [1] (read-out: EC50), in test [6] and in test [7] were 70 µM, 2080 nM and 30 µM, respectively. In addition, the Activity in test [2] was found to be 17%; in test [3], 35%; in test [4], 53%; in test [5], 80%.
In the case of `CCCCNC(=O)c1cc(NC(=O)CN2CCCC2)ccc1Oc1ccccc1`, the concentration giving a half-maximal response (EC50) was 200 µM in test [1] (read-out: EC50), 5520 nM in test [6] and more than 1000 µM in test [7]. Moreover, the Activity was 41% in test [2], 48% in test [3], 82% in test [4] and 92% in test [5].
For the compound `CCCCNC(=O)c1cc(NC(=O)CN2CCCC2)ccc1Oc1ccc(C)cc1`, the EC50 worked out at 70 µM in test [1] (read-out: EC50), 1830 nM in test [6] and 18.9 µM in test [7]. Also, the Activity in test [2] was determined as 13%; in test [3], 32%; in test [4] it was 55%; in test [5], 61%.
For the compound `CCCCNC(=O)c1cc(NC(=O)CN2CCCC2)ccc1OC12CC3CC(CC(C3)C1)C2`, the EC50 in test [1] (read-out: EC50) was 80 µM; in test [6], 2000 nM; in test [7], 12.4 µM. For the same compound, the Activity was 16% in test [2], 34% in test [3], 42% in test [4] and 77% in test [5].
Consider `CCCCNC(=O)c1cc(NC(=O)CN2CCCCC2)ccc1OC1CCCCC1`, for which the EC50 in test [1] (read-out: EC50) was 80 µM; in test [6], 2390 nM; in test [7] it was 108 µM. In addition, the Activity was 22% in test [2], 37% in test [3], 65% in test [4] and 76% in test [5].
In the case of `CCCCNC(=O)c1cc(NC(=O)CN2CCCCC2)ccc1Oc1ccc(OCCCC)cc1`, the results for the EC50 in test [1] (read-out: EC50), in test [6] and in test [7] were 50 µM, 3730 nM and 24.3 µM, respectively. Moreover, the Activity came out at 21% in test [2], 61% in test [3], 52% in test [4] and 76% in test [5].
Consider `CCCCNC(=O)c1cc(NC(=O)CN2CCCC2)ccc1Oc1ccc(F)cc1`, for which the EC50 was 200 µM in test [1] (read-out: EC50), 4700 nM in test [6] and more than 1000 µM in test [7]. The Activity in test [2] was determined as 39%; in test [3] it was 45%; in test [4], 92%; in test [5], 57%.
For the compound `CCCCNC(=O)c1cc(NC(=O)CN2CCCCC2)ccc1Oc1ccc(F)cc1`, the EC50 in test [1] (read-out: EC50) is 70 µM; in test [6] it was 2930 nM; in test [7] it was more than 1000 µM. The Activity in test [2] stood at 32%; in test [3], 35%; in test [4] it was 81%; in test [5], 61%.
In the case of `CCCCNC(=O)c1cc(NC(=O)CN2CCCC2)ccc1Oc1ccc(C(F)(F)F)cc1`, the EC50 in test [1] (read-out: EC50) turned out to be 40 µM; in test [6] it was 1610 nM; in test [7], 5.81 µM. For the same compound, the Activity in test [2] was found to be 12%; in test [3], 26%; in test [4], 41%; in test [5], 50%.
Consider `C#CCOc1ccc(NC(=O)CN2CCCC2)cc1C(=O)NCCCC`, for which the results for the EC50 entry in test [1], in test [6] and in test [7] were “Not Active”, 3520 nM and 99.2 µM, respectively. Besides, the Activity turned out to be 32% in test [2], 43% in test [3], 65% in test [4] and 74% in test [5].
Regarding `CCCCNC(=O)c1cc(NC(=O)CN2CCCC2)ccc1OC1CCCCC1`, the EC50 in test [1] (read-out: EC50) turned out to be 200 µM; in test [6] it was 3140 nM; in test [7], 7.81 µM. Further, the Activity in test [2] was 32%; in test [3], 38%; in test [4], 38%; in test [5], 67%.
On to `CCCCNC(=O)c1cc(NC(=O)CN2CCCCC2)ccc1Oc1ccc(Cl)cc1`, for which the EC50 in test [1] (read-out: EC50) turned out to be 20 µM; in test [6] it was 2250 nM; in test [7] it was 15 µM. In addition, the Activity in test [2] stood at 21%; in test [3] it was 35%; in test [4], 49%; in test [5] it was 68%.
For `CCCCNC(=O)c1cc(NC(=O)CN2CCCC2)ccc1Oc1ccc(OC)cc1`, the EC50 in test [1] (read-out: EC50) turned out to be 198 µM; in test [6], 2920 nM; in test [7], 866 µM. For the same compound, the Activity in test [2] worked out at 31%; in test [3] it was 36%; in test [4], 75%; in test [5], 74%.
Regarding `CCCCNC(=O)c1cc(NC(=O)CN2CCCCC2)ccc1OC12CC3CC(CC(C3)C1)C2`, the figures for the EC50 in test [1] (read-out: EC50), in test [6] and in test [7] were 50 µM, 1650 nM and 5.22 µM, respectively. Besides, the Activity in test [2] was determined as 12%; in test [3], 27%; in test [4] it was 36%; in test [5], 54%.
Regarding `CCCCNC(=O)c1cc(NC(=O)CN2CCCC2)ccc1Oc1ccc(OCCCC)cc1`, the EC50 in test [1] (read-out: EC50) stood at 30 µM; in test [6] it was 2980 nM; in test [7], 53.6 µM. For the same compound, the Activity in test [2] was 19%; in test [3], 52%; in test [4] it was 58%; in test [5] it was 82%.
`CCCCNC(=O)c1cc(NC(=O)CN2CCCC2)ccc1Oc1ccc(Cl)cc1`: the EC50 in test [1] (read-out: EC50) was 55 µM; in test [6], 1700 nM; in test [7], 12.3 µM. For the same compound, the Activity turned out to be 16% in test [2], 25% in test [3], 46% in test [4] and 68% in test [5].
For `CCCCNC(=O)c1cc(NC(=O)CN2CCCCC2)ccc1Oc1ccc(C)cc1`, the EC50 in test [1] (read-out: EC50) was 40 µM; in test [6] it was 2570 nM; in test [7], more than 1000 µM. The Activity in test [2] came out at 26%; in test [3] it was 36%; in test [4], 86%; in test [5] it was 86%.

(Values after ChEMBL document CHEMBL2062371, “Synthesis of benzamide derivatives and their evaluation as antiprion agents” (Bioorg Med Chem, 2012).)
